≈ marks a conversion by molar mass, not a printed value. Calls of active or inactive are those of the source. No cut-off for these calls is given here. Some results are limits rather than exact numbers.

Series [1] in a line: Cytotoxicity against pig LLC-PK1 cells assessed as reduction in viable cells measured after 48 hrs by neutral red dye-based method. The series is classed as toxicity, cell-based. As to conditions: pig (Sus scrofa). In short, it runs like this:
(§1)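 Vero (African green monkey kidney […]) and LLC-PK1 (pig kidney epithelial) cells were scored for viability by neutral red uptake. The top test concentration was 50 μg/mL. IC50 is the concentration causing 50% growth inhibition of the mammalian cells.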

Series [2] concerns Cryptococcus neoformans. Briefly: Antifungal activity against Cryptococcus neoformans H99 assessed as growth inhibition measured after 72 hrs by CLSI method. It is filed as functional. The conditions noted are these: var grubii H99 . The procedure, abridged: (§2)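 Susceptibility testing by a modified CLSI (formerly NCCLS) method against C. neoformans ATCC 90113, C. neoformans H99 (from Duke University) or C. gattii ATCC 32609. The top test concentration was 20 μg/mL. MIC is the lowest concentration allowing no detectable growth. IC50 is the concentration giving 50% growth inhibition.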

Series [3] can be described thus: Selectivity index, ratio of IC50 for African green monkey Vero cells to MIC for Cryptococcus neoformans ATCC 90113. The series is classed as toxicity, cell-based. The conditions noted are these: read-out: Selectivity Index. In short, it runs like this:
(§3)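 Selectivity index is the mammalian-cell IC50 (neutral red assay, Vero or LLC-PK1) divided by the MIC against C. neoformans ATCC 90113 (modified CLSI method).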

In series [4] the test system is Cryptococcus bacillisporus. Briefly: Antifungal activity against Cryptococcus gattii ATCC 32609 assessed as growth inhibition measured after 72 hrs by CLSI method. The series is classed as functional. As to conditions: ATCC 32609, 72 h. In short, it runs like this:
as §2

A further series has as its system Staphylococcus aureus. Description: Antibacterial activity against Staphylococcus aureus ATCC 29213 by CLSI method. The series is classed as functional.
The nature of series [5]: Antifungal activity against Cryptococcus neoformans ATCC 90113 assessed as growth inhibition at 20 ug/ml measured after 72 hrs by CLSI method. It is filed as functional. The procedure, abridged: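 Primary screen against C. neoformans ATCC 90113 by a modified CLSI method at 20 μg/mL. Growth inhibition above 50% at this concentration was scored as active and taken to further testing.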

Series [6] is described as follows: Selectivity index, ratio of IC50 for pig LLC-PK1 cells to MIC for Cryptococcus neoformans ATCC 90113. It is filed as toxicity, cell-based. The conditions noted are these: read-out: Selectivity Index. The procedure, abridged:
as §3

The nature of series [7]: Cytotoxicity against African green monkey Vero cells assessed as reduction in viable cells measured after 48 hrs by neutral red dye-based method. The series is classed as toxicity, cell-based. The conditions noted are these: African green monkey (Chlorocebus sabaeus). In short, it runs like this: as §1
Series [8] in a line: Antifungal activity against Cryptococcus neoformans ATCC 90113 assessed as growth inhibition measured after 72 hrs by CLSI method. The series is classed as functional. In short, it runs like this: as §2
For series [9], the system named is Cryptococcus bacillisporus. Briefly: Antifungal activity against Cryptococcus gattii ATCC 32609 assessed as growth inhibition at 20 ug/ml measured after 72 hrs by CLSI method. It is filed as functional. The conditions noted are these: ATCC 32609, 72 h, read-out: GI.
Series [10] concerns Cryptococcus neoformans. Briefly: Antifungal activity against Cryptococcus neoformans ATCC 90113 assessed as growth inhibition at 20 ug/ml measured after 72 hrs by CLSI method. The conditions noted are these: read-out: GI.

For the compound `CC(C)C(=O)c1c(O)cc(O)c(C(=O)C(C)C)c1O`, the figures for the 50% inhibitory concentration (IC50) at 48 h in [1] and in series [7] were 17.5 mg/L (≈ 65.7 µM) and 11.5 mg/L (≈ 43.2 µM), respectively. In addition, the MIC in the series with Cryptococcus neoformans [2] was 3.3 mg/L (≈ 12.4 µM); in series [4], 2.1 mg/L (≈ 7.89 µM); with Staphylococcus aureus, 1.3 mg/L (≈ 4.88 µM); in [8], 2.5 mg/L (≈ 9.39 µM). In addition, the selectivity ratio is 4.6 in series [3] and 7 in [6]. For the same compound, the growth inhibition (GI) in series [5] was above 50%.
Consider `CC(C)C(=O)c1c(O)cc(O)cc1OCc1c(F)cccc1Cl`, for which the IC50 at 48 h in series [1] and in series [7] was above 50 mg/L in each case. Besides, the figures for the MIC (in the series with Cryptococcus neoformans [2]; in series [4]; in [8]) were 8.3 mg/L (≈ 24.5 µM), 5 mg/L (≈ 14.8 µM) and 5 mg/L (≈ 14.8 µM), respectively. For the same compound, the selectivity ratio in [3] and in series [6] was above 10 each time. Besides, the result in the series on Staphylococcus aureus was Active. In series [5], the growth inhibition (GI) is above 50%.
Take `C#CCc1c(O)cc(O)c(C(=O)C(C)C)c1O`: the inhibition of growth at 20 µg/mL (in [9]; in the series on Cryptococcus neoformans [10]) was below 50% each time. The growth inhibition (GI) in series [5] was below 50%.
For `C=CCc1c(O)cc(O)c(C(=O)C(C)C)c1O`, the inhibition of growth at 20 µg/mL (in [9]; with Cryptococcus neoformans [10]) was below 50% throughout. For the same compound, in series [5], the growth inhibition (GI) is below 50%.
For `CC(C)C(=O)c1c(O)cc(O)c(Cc2ccc(C(C)C)cc2)c1O`, the IC50 at 48 h in series [1] and in [7] was above 50 mg/L each time. Moreover, the MIC in the series with Cryptococcus neoformans [2] worked out at 2.1 mg/L (≈ 6.39 µM); in series [4], 2.1 mg/L (≈ 6.39 µM); in the series with Staphylococcus aureus, 10 mg/L (≈ 30.4 µM); in [8], 1.5 mg/L (≈ 4.57 µM). Moreover, the selectivity ratio in [3] and in series [6] was above 33.3 in each case. In [5], the growth inhibition (GI) is above 50%.

The record behind these values is ChEMBL document CHEMBL3867450, “Synthesis of Natural Acylphloroglucinol-Based Antifungal Compounds against Cryptococcus Species” (J Nat Prod, 2016).
